In assay [1] the test system is NCI-H2347. Description: Antiproliferative activity against human NCI-H2347 cells assessed as inhibition of cell proliferation incubated for 3 days by CellTiter-Glo Luminescent Cell Viability Assay. The assay is classed as functional, cell-based. Conditions: NCI-H2347, 72 h. Summed up: (§1)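 Cells of each line were plated in 384-well plates on day 1 and exposed to compound from day 2 for 3 days. On day 5 all medium was aspirated. Viable cell number was read by CellTiter-Glo luminescence, which quantifies cellular ATP.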
For orientation: ATP-based viability assays read luminescence as a measure of living cells.

For assay [2], the system named is NCI-H1395. Briefly: Antiproliferative activity against human NCI-H1395 cells assessed as inhibition of cell proliferation incubated for 3 days by CellTiter-Glo Luminescent Cell Viability Assay. In kind it is functional, cell-based. The note with it: NCI-H1395, 72 h. Summed up: (§2)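 Cancer cell lines seeded in 384-well plates on day 1; compound added on day 2 and left for 3 days. On day 5 all medium was aspirated, and viable cells were quantified by CellTiter-Glo luminescence, which measures cellular ATP. Dose-dependent effects on proliferation were determined.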

The test system of assay [3] is NCI-H1755. Briefly: Antiproliferative activity against human NCI-H1755 cells assessed as inhibition of cell proliferation incubated for 3 days by CellTiter-Glo Luminescent Cell Viability Assay. The assay is classed as functional, cell-based. The note with it: NCI-H1755, 72 h. In a few lines: as §1
Assay [4] is described as follows: Antiproliferative activity against human Panc 05.04 cells assessed as inhibition of cell proliferation incubated for 3 days by CellTiter-Glo Luminescent Cell Viability Assay. The assay is classed as functional, cell-based. The note with it: Panc 05.04, 72 h. Summed up: as §1
Assay [5] deals with DAN-G. Briefly: Antiproliferative activity against human DAN-G cells assessed as inhibition of cell proliferation incubated for 3 days by CellTiter-Glo Luminescent Cell Viability Assay. The assay is classed as functional, cell-based. Conditions: 72 h. Summed up: as §2
Assay [6] deals with HCC4006. Description: Inhibition of anchorage independent cell growth in human HCC4006 cells incubated for 6 days by Alamar blue reagent based fluorescence plate reader analysis. In kind it is functional. Conditions: HCC4006, 144 h. For orientation: The colour change of resazurin is a common sign of viable cells or microbes.
Assay [7] relates to NCI-H1355. Description: Inhibition of anchorage independent cell growth in human NCI-H1355 cells incubated for 6 days by Alamar blue reagent based fluorescence plate reader analysis. Conditions: NCI-H1355, 144 h. In kind it is functional.
Assay [8] deals with NCI-H1993. Briefly: Inhibition of anchorage independent cell growth in human NCI-H1993 cells incubated for 6 days by Alamar blue reagent based fluorescence plate reader analysis. In kind it is functional. Conditions: NCI-H1993, 144 h.
Assay [9] has as its system NCI-H2087. Description: Inhibition of anchorage independent cell growth in human NCI-H2087 cells incubated for 6 days by Alamar blue reagent based fluorescence plate reader analysis. In kind it is functional. Conditions: NCI-H2087, 144 h.
Assay [10] relates to NCI-H23. Briefly: Inhibition of anchorage independent cell growth in human NCI-H23 cells incubated for 6 days by Alamar blue reagent based fluorescence plate reader analysis. In kind it is functional. Conditions: NCI-H23, 144 h.
In assay [11] the test system is HCC1187. Description: Antiproliferative activity against human HCC1187 cells assessed as inhibition of cell proliferation incubated for 3 days by CellTiter-Glo Luminescent Cell Viability Assay. In kind it is functional, cell-based. Conditions: HCC1187, 72 h. Summed up:
as §2

Assay [12] deals with HCC1419. Briefly: Antiproliferative activity against human HCC1419 cells assessed as inhibition of cell proliferation incubated for 3 days by CellTiter-Glo Luminescent Cell Viability Assay. In kind it is functional, cell-based. Conditions: HCC1419, 72 h. Summed up:
as §2

The subject of assay [13] is HCC1806. Description: Antiproliferative activity against human HCC1806 cells assessed as inhibition of cell proliferation incubated for 3 days by CellTiter-Glo Luminescent Cell Viability Assay. The assay is classed as functional, cell-based. The note with it: HCC1806, 72 h. Summed up:
as §2

The test system of assay [14] is BT-474. Briefly: Antiproliferative activity against human BT-474 cells assessed as inhibition of cell proliferation incubated for 3 days by CellTiter-Glo Luminescent Cell Viability Assay. In kind it is functional, cell-based. The note with it: BT-474, 72 h. Summed up: as §2
For assay [15], the system named is CAMA-1. Briefly: Antiproliferative activity against human CAMA-1 cells assessed as inhibition of cell proliferation incubated for 3 days by CellTiter-Glo Luminescent Cell Viability Assay. The note with it: CAMA-1, 72 h. In kind it is functional, cell-based. In a few lines:
as §2

The test system of assay [16] is MCF7. Briefly: Antiproliferative activity against human MCF7 cells assessed as inhibition of cell proliferation incubated for 3 days by CellTiter-Glo Luminescent Cell Viability Assay. The assay is classed as functional, cell-based. The note with it: MCF7, 72 h. In a few lines:
as §2

Assay [17] concerns the target AMP-activated protein kinase (AMPK) alpha-1/beta-1/gamma-1 (Homo sapiens) (UniProt P54619+Q9Y478+Q13131). Description: Inhibition of human AMPK alpha1/beta1/gamma1 in presence of ATP relative to control. In kind it is protein-complex assay. The note with it: concentration not given here.
Assay [18] has as its target cGMP-dependent protein kinase 1 (Homo sapiens) (UniProt Q13976). Description: Inhibition of human PRKG1 in presence of ATP relative to control. Conditions: concentration not given here.
For assay [19], the target named is T1, cGMP-dependent protein kinase 1 (Homo sapiens, UniProt Q13976).
T1 sequence (Q13976 whole entry): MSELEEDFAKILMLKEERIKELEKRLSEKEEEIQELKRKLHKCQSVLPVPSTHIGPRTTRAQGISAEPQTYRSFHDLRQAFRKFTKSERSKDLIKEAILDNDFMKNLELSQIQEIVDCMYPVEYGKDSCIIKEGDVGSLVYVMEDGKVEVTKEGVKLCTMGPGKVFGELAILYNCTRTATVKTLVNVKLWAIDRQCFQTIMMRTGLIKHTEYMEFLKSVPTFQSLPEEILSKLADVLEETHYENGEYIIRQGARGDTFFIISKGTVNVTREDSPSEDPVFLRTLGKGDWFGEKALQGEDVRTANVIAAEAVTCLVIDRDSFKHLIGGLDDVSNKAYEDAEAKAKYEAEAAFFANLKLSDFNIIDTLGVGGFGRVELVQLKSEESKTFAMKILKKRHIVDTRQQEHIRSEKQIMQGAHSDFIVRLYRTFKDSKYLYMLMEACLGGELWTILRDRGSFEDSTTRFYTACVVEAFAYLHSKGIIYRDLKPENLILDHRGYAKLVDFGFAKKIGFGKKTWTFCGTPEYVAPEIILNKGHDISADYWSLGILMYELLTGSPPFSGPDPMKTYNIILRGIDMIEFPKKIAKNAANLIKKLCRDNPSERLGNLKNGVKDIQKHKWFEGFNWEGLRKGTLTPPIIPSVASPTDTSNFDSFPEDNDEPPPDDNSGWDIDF
Description: Inhibition of human PRKG1 assessed as inhibition constant in presence of ATP.

For assay [20], the target named is Protein kinase C theta type (Homo sapiens, UniProt Q04759). Briefly: Inhibition of human PKCtheta in presence of ATP.
Protein kinase C theta type, sequence (Q04759 whole entry): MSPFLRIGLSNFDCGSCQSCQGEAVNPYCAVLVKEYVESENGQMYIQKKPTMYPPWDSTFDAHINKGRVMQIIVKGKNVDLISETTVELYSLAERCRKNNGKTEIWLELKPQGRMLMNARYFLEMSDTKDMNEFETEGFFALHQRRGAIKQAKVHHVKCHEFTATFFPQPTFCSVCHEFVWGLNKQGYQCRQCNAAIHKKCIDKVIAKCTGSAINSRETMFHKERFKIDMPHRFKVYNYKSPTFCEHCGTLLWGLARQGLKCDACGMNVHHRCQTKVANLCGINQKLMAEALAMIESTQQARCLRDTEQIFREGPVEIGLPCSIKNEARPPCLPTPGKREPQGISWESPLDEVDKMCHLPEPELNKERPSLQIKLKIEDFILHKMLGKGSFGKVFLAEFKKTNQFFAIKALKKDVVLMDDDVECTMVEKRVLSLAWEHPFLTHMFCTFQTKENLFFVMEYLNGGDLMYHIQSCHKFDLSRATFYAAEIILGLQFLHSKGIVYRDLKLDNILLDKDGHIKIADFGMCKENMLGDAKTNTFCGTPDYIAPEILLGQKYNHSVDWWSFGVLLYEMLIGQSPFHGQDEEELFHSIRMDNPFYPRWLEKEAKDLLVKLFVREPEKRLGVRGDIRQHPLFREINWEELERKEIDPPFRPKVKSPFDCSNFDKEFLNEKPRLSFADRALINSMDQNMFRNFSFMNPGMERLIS
The subject of assay [21] is HCT-116. Description: Downregulation of camptothecin-induced phospho-S810-GEF-H1 level in human HCT-116 cells at 1 uM preincubated with compound for 15 mins followed by camptothecin stimulation and measured after 20 hrs by Western blot analysis. The assay is classed as functional, cell-based. The note with it: time 20.25 hrs. A general note: Immunoblotting shows a protein as a band on a membrane.

Assay [22] relates to M24met. Description: Antitumor activity against human M24met cells xenografted in nude mouse assessed as tumor growth inhibition at 7.5 mg/kg, po administered once daily for 9 to 18 days relative to control. In kind it is functional. The note with it: time 9-18 day, read-out: TGI.
Assay [23] concerns HCT-116. Description: Antitumor activity against human HCT-116 cells xenografted in nude mouse assessed as reduction in Ki67 at 15 to 25 mg/kg administered orally twice daily by immunohistochemical analysis. The assay is classed as functional, organism-based. The note with it: dose 15-25 mg/kg, route po, time 3-6 day, TDE = time-dependent effect.
Assay [24] relates to HCT-116. Description: Antitumor activity against human HCT-116 cells xenografted in nude mouse assessed as reduction in GSK3beta phosphorylation at S21 residue at 15 to 150 mg/kg/day administered via pump for 18 hrs by Reverse-Phase protein array analysis. Conditions: dose 15-150 mg/kg/day. In kind it is functional, organism-based.

The source made the active and inactive calls. The calls are words filed in the database; no cut-off is given here.

AMP-activated protein kinase (AMPK) alpha-1/beta-1/gamma-1 (Homo sapiens), sequence (P54619 whole entry): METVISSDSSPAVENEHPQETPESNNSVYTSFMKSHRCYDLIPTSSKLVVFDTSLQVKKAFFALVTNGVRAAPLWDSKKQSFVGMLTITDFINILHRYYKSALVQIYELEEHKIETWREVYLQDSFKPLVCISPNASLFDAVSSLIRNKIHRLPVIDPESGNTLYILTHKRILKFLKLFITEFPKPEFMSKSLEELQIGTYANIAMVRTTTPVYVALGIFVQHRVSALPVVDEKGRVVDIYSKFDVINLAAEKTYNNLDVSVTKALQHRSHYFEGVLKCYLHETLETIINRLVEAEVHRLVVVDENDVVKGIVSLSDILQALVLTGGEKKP
AMP-activated protein kinase (AMPK) alpha-1/beta-1/gamma-1 (Homo sapiens), sequence (Q13131 whole entry partner): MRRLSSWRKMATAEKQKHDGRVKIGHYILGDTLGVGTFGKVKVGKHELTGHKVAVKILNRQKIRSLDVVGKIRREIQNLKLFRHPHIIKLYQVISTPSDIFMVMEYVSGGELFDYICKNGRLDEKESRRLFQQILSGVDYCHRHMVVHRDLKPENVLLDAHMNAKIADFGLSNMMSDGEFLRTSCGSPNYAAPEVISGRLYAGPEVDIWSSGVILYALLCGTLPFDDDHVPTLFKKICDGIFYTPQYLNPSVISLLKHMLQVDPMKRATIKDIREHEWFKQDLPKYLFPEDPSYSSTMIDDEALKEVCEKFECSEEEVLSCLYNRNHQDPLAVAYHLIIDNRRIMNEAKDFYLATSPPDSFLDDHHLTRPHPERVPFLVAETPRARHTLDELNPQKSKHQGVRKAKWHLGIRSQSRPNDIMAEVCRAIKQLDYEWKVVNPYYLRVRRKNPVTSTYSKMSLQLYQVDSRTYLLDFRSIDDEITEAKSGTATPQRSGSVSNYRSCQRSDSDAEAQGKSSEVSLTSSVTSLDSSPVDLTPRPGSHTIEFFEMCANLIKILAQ
AMP-activated protein kinase (AMPK) alpha-1/beta-1/gamma-1 (Homo sapiens), sequence (Q9Y478 2-270 partner limits assumed): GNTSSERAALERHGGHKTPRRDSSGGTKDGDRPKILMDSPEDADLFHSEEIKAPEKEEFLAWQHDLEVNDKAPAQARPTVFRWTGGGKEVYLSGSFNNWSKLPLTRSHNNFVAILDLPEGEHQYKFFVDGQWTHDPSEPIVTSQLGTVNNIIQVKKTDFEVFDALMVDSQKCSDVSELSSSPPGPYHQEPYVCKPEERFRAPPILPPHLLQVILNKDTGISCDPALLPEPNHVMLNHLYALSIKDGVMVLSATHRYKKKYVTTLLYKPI

In general, IC50 refers to the concentration needed to halve the response being measured. In general, inhibition refers to the change of the read-out against control, counted positive when it falls. For orientation: Ki means the equilibrium dissociation constant of an inhibitor or competing ligand from its target. In the case of `Cc1nc(Nc2n[nH]c3c2CN(C(=O)N[C@H](CN(C)C)c2ccccc2)C3(C)C)c2sccc2n1` [PF-03758309], the IC50 in [1] was determined as 2 nM; in assay [2] it was 6.4 nM; in assay [3], 15 nM; in assay [4], 51 nM; in [5], 518 nM; in [6], 3.79 nM. The IC50 in assay [7] is 14.2 nM; in [8], 11.9 nM; in [9], 1.36 nM; in assay [10], 3.45 nM; in [11], 0.24 nM; in assay [12], 0.79 nM. The IC50 in [13] is 1.2 nM; in [14], 1.8 nM; in assay [15], 2.7 nM; in [16], 44.6 nM; in [20], 28 nM. In addition, the figures for the inhibition in [17] and in assay [18] were 101% and 97%, respectively. The Ki in [19] turned out to be 15 nM. The result in assay [21] and in assay [24] was Active. For the same compound, in [22], the inhibition in vivo at 7.5 mg/kg stood at 49%. In assay [23], the Activity entry is “Tde”.

The values are drawn from ChEMBL document CHEMBL5678802, “Small-molecule p21-activated kinase inhibitor PF-3758309 is a potent inhibitor of oncogenic signaling and tumor growth” (Proc Natl Acad Sci U S A, 2010).
